From ChEMBL document CHEMBL1126204, “Nucleic acid related compounds. 74. Synthesis and biological activity of 2'(and 3')-deoxy-2'(and 3')-methylenenucleoside analogues that function as mechanism-based inhibitors of S-adenosyl-L-homocysteine hydrolase and/or ribonucleotide reductase” (J Med Chem, 1992) come the findings set out here.

Molecules are shown by their SMILES.

Test system in one assay: not listed separately
In words: In vitro inhibition of Molt/4f (Human T-lymphoblast) cell proliferation. The format is functional.
Settings: not given
Summed up: (§1)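 Human Molt/4F, MT-4, and Raji cells (wild-type, TK⁻ or dCK⁻) in RPMI-1640 with 10% inactivated FCS, 2 mM L-glutamine and 0.075% NaHCO₃, seeded at 7.5 × 10⁵ cells/mL with compound (0.001–500 µM). Incubated 3 days at 37 °C in humidified CO₂; viable cells counted by Coulter counter. IC₅₀ = 50% reduction in viable cells; means of 2–4 independent experiments.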
Usually IC50 stands for the point on the concentration scale where inhibition reaches its midpoint. The low end stands for higher potency, the high end for lower potency. `C=C1[C@H](n2cnc3c(Cl)nc(N)nc32)O[C@H](CO)[C@H]1O` showed an IC50 of 22 µM.

As for `C=C1[C@@H](O)[C@H](n2ccc(=O)[nH]c2=O)O[C@@H]1CO`, the IC50 is above 500 µM.

`C=C1[C@H](n2cnc3c(O)ncnc32)O[C@H](CO)[C@H]1O` showed an IC50 above 200 µM.

For the compound `C=C1[C@@H](O)[C@H](n2cnc3c(S)nc(N)nc32)O[C@@H]1CO`, the IC50 was 276 µM.

`C=C1[C@H](n2cnc3c(N)ncnc32)O[C@H](CO)[C@H]1O` had an IC50 above 500 µM.

Test system in the next assay: not listed separately
In words: In vitro inhibition of FM3A (murine carcinoma) cell proliferation. In kind it is functional. Conditions: Mus musculus. A digest of the protocol:
(§2)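 Murine FM3A or L1210 cells in Eagle's MEM with 10% inactivated FCS, 2 mM L-glutamine and 0.075% NaHCO₃, seeded at 5 × 10⁵ cells/mL with compound (0.001–500 µM). After 2 days at 37 °C in humidified CO₂, viable cells were counted with a Coulter counter. IC₅₀ = 50% fewer viable cells; mean of 2–4 experiments.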
Regarding `C=C1[C@H](n2cnc3c(Cl)nc(N)nc32)O[C@H](CO)[C@H]1O`, the IC50 was 50 µM.

The compound `C=C1[C@@H](O)[C@H](n2ccc(=O)[nH]c2=O)O[C@@H]1CO` returned an IC50 above 500 µM.

The compound `C=C1[C@H](n2cnc3c(O)ncnc32)O[C@H](CO)[C@H]1O` registered an IC50 of 113 µM.

`C=C1[C@@H](O)[C@H](n2cnc3c(S)nc(N)nc32)O[C@@H]1CO` returned an IC50 of 495 µM.

In turn, `C=C1[C@H](n2cnc3c(N)ncnc32)O[C@H](CO)[C@H]1O` registered an IC50 of 232 µM.

For a further assay, the system named is L1210. In words: In vitro inhibition of L1210 (murine leukemia) cell proliferation. In kind it is functional, cell-based. Conditions: Mus musculus. A digest of the protocol: as §2
In turn, `C=C1[C@H](n2cnc3c(Cl)nc(N)nc32)O[C@H](CO)[C@H]1O` returned a concentration for half-maximal inhibition (IC50) of 10 µM.

`C=C1[C@@H](O)[C@H](n2ccc(=O)[nH]c2=O)O[C@@H]1CO` gave a half-maximal inhibitory concentration (IC50) above 500 µM.

Compound `C=C1[C@H](n2cnc3c(O)ncnc32)O[C@H](CO)[C@H]1O` had an IC50 of 60 µM.

For `C=C1[C@@H](O)[C@H](n2cnc3c(S)nc(N)nc32)O[C@@H]1CO`, half-maximal inhibition (IC50) required 207 µM. This IC50 lies about 3.5-fold higher than the previous one.

Turning to `C=C1[C@H](n2cnc3c(N)ncnc32)O[C@H](CO)[C@H]1O`, half-maximal inhibition (IC50) was put at 65 µM. This IC50 is about 3.2-fold lower than that of the compound before.

The next assay has as its system MT4. In words: In vitro inhibition of MT-4 (Human T-lymphocyte) cell proliferation.
Settings: not given
In kind it is functional, cell-based. Summed up: as §1
For the compound `C=C1[C@H](n2cnc3c(Cl)nc(N)nc32)O[C@H](CO)[C@H]1O`, the half-inhibitory concentration (IC50) worked out at 176 µM.

Compound `C=C1[C@@H](O)[C@H](n2ccc(=O)[nH]c2=O)O[C@@H]1CO` yielded an IC50 of 450 µM. Against the preceding compound, the IC50 is about 2.6-fold higher.

`C=C1[C@H](n2cnc3c(O)ncnc32)O[C@H](CO)[C@H]1O` showed an IC50 above 200 µM.

For the compound `C=C1[C@@H](O)[C@H](n2cnc3c(S)nc(N)nc32)O[C@@H]1CO`, the IC50 amounted to 12 µM.

In turn, `C=C1[C@H](n2cnc3c(N)ncnc32)O[C@H](CO)[C@H]1O` returned an IC50 of 131 µM.
